# According to ChEMBL document CHEMBL4020833, “A Systematic Exploration of Macrocyclization in Apelin-13: Impact on Binding, Signaling, Stability, and Cardiovascular Effects” (J Med Chem, 2018):
# Calls of active or inactive are those of the source. No cut-off for these calls is given here. Starred links: 1 amine or outer side, 2 acyl side, 3 side chain; linkers in the order of their positions; H or OH if unused. Positions of bridges follow the written chain, without caps; N, C: chain ends. Non-standard residues stand in square brackets, D forms with d. Residues, ends and D or L forms follow the SMILES beside them. X2 = N=C(N)NCCC[C@@H](C(=O)[*:2])N(CC=[*:3])[*:1]; AllylGly = C=CC[C@H](N)C(=O)O; pGlu = O=C1CC[C@@H](C(=O)O)N1; Nle = CCCC[C@H](N)C(=O)O
# What was measured:
# Apelin receptor [1] = target: T1, Apelin receptor (Homo sapiens, UniProt P35414); assay: Displacement of [125I]-[Nle75, Tyr77] Pyr1-apelin-13 from YFP-tagged human APJ receptor expressed in HEK293 cell membranes after 1 hr by gamma-counting method
# T1 sequence (P35414 whole entry): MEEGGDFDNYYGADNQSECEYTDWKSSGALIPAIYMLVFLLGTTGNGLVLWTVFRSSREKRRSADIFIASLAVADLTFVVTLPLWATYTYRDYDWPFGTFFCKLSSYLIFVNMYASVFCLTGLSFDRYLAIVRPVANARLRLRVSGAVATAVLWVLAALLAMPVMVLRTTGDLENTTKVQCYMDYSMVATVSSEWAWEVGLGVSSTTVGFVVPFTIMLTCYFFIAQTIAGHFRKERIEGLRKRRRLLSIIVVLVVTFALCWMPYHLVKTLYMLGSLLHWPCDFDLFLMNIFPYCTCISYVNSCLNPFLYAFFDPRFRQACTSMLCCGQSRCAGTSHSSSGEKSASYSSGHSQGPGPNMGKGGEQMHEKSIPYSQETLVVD
# Apelin receptor [2] = target: T1, Apelin receptor; assay: Activity at GFP10-tagged human APJ receptor expressed in HEK293 cells assessed as induction of RlucII-tagged beta-arrestin-2 recruitment after 30 mins by BRET assay; type: cell-based
# [3] = Half life in rat plasma at 1 mM by UPLC-MS analysis; type: ADME, cell-free
# Procedure, shortened: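 Male rat plasma incubated with peptide at 37 °C for 2, 4, 7, 24 h (or 10, 20, 60, 120 min for short-lived peptides); quenched with acetonitrile-ethanol (1:1) plus nicotinamide internal standard, then UPLC-MS. Percent remaining fitted to exponential decay for half-life; means ± SEM of three independent experiments. 1 mM is the stock solution.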
# Apelin receptor [4] = target: T1, Apelin receptor; assay: Activity at human APJ receptor expressed in HEK293 cells assessed as dissociation of Galphai1 from Gbetagamma subunit after 5 mins by BRET assay; type: cell-based
# Heart [5] = assay: Inotropic activity in Langendorff isolated-perfused Sprague-Dawley rat heart assessed as drug level causing maximum increase in left ventricular developed pressure efficacy relative to baseline control; type: functional
# Procedure, shortened: (§1)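 Sprague-Dawley rat hearts isolated and perfused in Langendorff mode with increasing peptide concentrations from 0.001 to 0.3 nM. Increase in left ventricular developed pressure recorded as the inotropic read-out, expressed as % from baseline; compared with buffer by unpaired parametric t test.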
# [6] = Drug level in Sprague-Dawley rat plasma at 3 mg/kg, iv measured at 5 mins by LC-MS/MS; type: ADME, organism-based
# Procedure, shortened: (§2)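 Male Sprague-Dawley rats (250-350g) under intramuscular ketamine/xylazine (87/13 mg/kg); compound in 350 µL normal saline given via jugular vein. Carotid blood drawn into EDTA tubes at 1, 5, 10, 15, 30, 60, 120 min (1, 2, 5, 10, 15 min for Pyr-apelin-13), centrifuged for plasma, acetonitrile precipitation with internal standard, LC-MS/MS (ESI+, MRM).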
# [7] = AUC in Sprague-Dawley rat at 3 mg/kg, iv measured up to 120 mins by LC-MS/MS analysis; type: ADME, organism-based; set-up: dose 3 mg/kg, time < 2 hr, route intravenous; settings: in vivo; procedure, shortened: as §2
# Rattus norvegicus [8] = assay: Hypotensive activity in Sprague-Dawley rat assessed as reduction in systemic arterial blood pressure at 19.5 or 65 nmol/kg, iv administered over 10 secs; type: functional
# Procedure, shortened: (§3)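 Male Sprague-Dawley rats (250-350g) anesthetized with intramuscular ketamine/xylazine (87/13 mg/kg), kept on a thermostatic pad. Carotid catheter for arterial pressure; jugular bolus of saline vehicle, then 5 min later peptide (19.6 or 65 nmol/kg; 0.25 ml over 10 s), followed by a saline flush.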
# Apelin receptor [9] = target: T1, Apelin receptor; assay: Induction of human HA-tagged APJ receptor internalization expressed in HEK293 cells after 30 mins by ELISA; type: cell-based
# Heart [10] = assay: Inotropic activity in Langendorff isolated-perfused Sprague-Dawley rat heart assessed as increase in left ventricular developed pressure efficacy at 0.03 nM relative to baseline control; type: functional; settings: in the assay text read “0.003 nM” for “0.03 nM”; procedure, shortened: as §1
# Rattus norvegicus [11] = assay: Hypotensive activity in Sprague-Dawley rat assessed as reduction in systemic arterial blood pressure at 65 nmol/kg, iv administered over 10 secs; type: functional, organism-based; procedure, shortened: as §3
# Heart [12] = assay: Inotropic activity in Langendorff isolated-perfused Sprague-Dawley rat heart assessed as increase in left ventricular developed pressure efficacy at 0.003 nM relative to baseline control; type: functional; procedure, shortened: as §1
Compound,Ki (Apelin receptor [1]) [nM],EC50 (Apelin receptor [2]) [nM],half-life at 1000 µM [3] [h],EC50 (Apelin receptor [4]) [nM],Activity (Heart [5]),further results
CC(C)C[C@H](NC(=O)[C@H](CCCNC(=N)N)NC(=O)[C@@H]1CCCN1C(=O)[C@H](CCCNC(=N)N)NC(=O)[C@@H]1CCC(=O)N1)C(=O)N[C@@H](CO)C(=O)N[C@H]1C/C=C\C[C@@H](C(=O)N2CCC[C@H]2C(=O)N[C@@H](Cc2ccccc2)C(=O)O)NC(=O)[C@@H]2CCCN2C(=O)CNC(=O)[C@H](CCCCN)NC1=O ([pGlu]RPRLS[AllylGly]KGP[AllylGly]PF-OH; staple (Z) 7-11),1.4,400,6.6,20,,
CCCC[C@@H]1NC(=O)[C@@H]2CCCN2C(=O)[C@@H](NC(=O)[C@H](CCCCN)NC(=O)[C@H](Cc2cnc[nH]2)NC(=O)[C@H](CO)NC(=O)[C@H](CC(C)C)NC(=O)[C@H](CCCNC(=N)N)NC(=O)[C@@H]2CCCN2C(=O)[C@H](CCCNC(=N)N)NC(=O)[C@@H]2CCC(=O)N2)CCN(S(=O)(=O)c2ccccc2[N+](=O)[O-])C/C=C\C[C@@H](C(=O)O)NC(=O)[C@@H]2CCCN2C1=O,0.15,57,6.8,1.3,3 pM,concentration at 5 min [6]: 2.5 µM; AUC at 2 h [7]: 2800 ng·h/mL; Activity (Rattus norvegicus [8]): <=40 mmHg; EC50 (Apelin receptor [9]): 45 nM
C=CC[C@H](NC(=O)[C@@H]1CCCN1C(=O)[C@H](CCCC)NC(=O)[C@@H]1CCCN1C(=O)[C@H](CC=C)NC(=O)[C@H](CCCCN)NC(=O)[C@H](Cc1cnc[nH]1)NC(=O)[C@H](CO)NC(=O)[C@H](CC(C)C)NC(=O)[C@H](CCCNC(=N)N)NC(=O)[C@@H]1CCCN1C(=O)[C@H](CCCNC(=N)N)NC(=O)[C@@H]1CCC(=O)N1)C(=O)O ([pGlu]RPRLSHK[AllylGly]P[Nle]P[AllylGly]-OH),2.1,145,2.4,2,,
CSCC[C@H](NC(=O)[C@@H]1CCCN1C(=O)CNC(=O)[C@H](CCCCN)NC(=O)[C@H](Cc1cnc[nH]1)NC(=O)[C@H](CO)NC(=O)[C@H](CC(C)C)NC(=O)[C@H](CCCNC(=N)N)NC(=O)[C@@H]1CCCN1C(=O)[C@H](CCCNC(=N)N)NC(=O)[C@@H]1CCC(=O)N1)C(=O)N1CCC[C@H]1C(=O)N[C@@H](Cc1ccccc1)C(=O)O,,,,,30 pM,AUC at 2 h [7]: 3.33 ng·h/mL; Efficacy (Heart [10]): 81%
CCCC[C@@H]1NC(=O)[C@@H]2CCCN2C(=O)[C@@H](NC(=O)[C@@H](CCCCN)NC(=O)[C@H](Cc2cnc[nH]2)NC(=O)[C@H](CO)NC(=O)[C@H](CC(C)C)NC(=O)[C@H](CCCNC(=N)N)NC(=O)[C@@H]2CCCN2C(=O)[C@H](CCCNC(=N)N)NC(=O)[C@@H]2CCC(=O)N2)C/C=C\C[C@@H](C(=O)O)NC(=O)[C@@H]2CCCN2C1=O,,,,,,Activity (Rattus norvegicus [11]): Active
CCCC[C@@H]1NC(=O)[C@@H]2CCCN2C(=O)[C@@H](NC(=O)[C@H](CCCCN)NC(=O)[C@H](Cc2cnc[nH]2)NC(=O)[C@H](CO)NC(=O)[C@H](CC(C)C)NC(=O)[C@H](CCCNC(=N)N)NC(=O)[C@@H]2CCCN2C(=O)[C@H](CCCNC(=N)N)NC(=O)[C@@H]2CCC(=O)N2)C/C=C\C[C@@H](C(=O)O)NC(=O)[C@@H]2CCCN2C1=O [listing 1 of 2 here],,,,,3 pM,Efficacy (Heart [12]): 217%
CCCC[C@@H]1NC(=O)[C@@H]2CCCN2C(=O)[C@@H](NC(=O)[C@H](CCCCN)NC(=O)[C@H](Cc2cnc[nH]2)NC(=O)[C@H](CO)NC(=O)[C@H](CC(C)C)NC(=O)[C@H](CCCNC(=N)N)NC(=O)[C@@H]2CCCN2C(=O)[C@H](CCCNC(=N)N)NC(=O)[C@@H]2CCC(=O)N2)C/C=C\C[C@@H](C(=O)O)NC(=O)[C@@H]2CCCN2C1=O [listing 2 of 2 here],,,8.6,,,concentration at 5 min [6]: 5.6 µM; AUC at 2 h [7]: 4100 ng·h/mL; Ki (Apelin receptor [1]; hek293): 1.1 nM; EC50 (Apelin receptor [2]; hek293): 272 nM; EC50 (Apelin receptor [9]; hek293): 469 nM; EC50 (Apelin receptor [4]; hek293): 19 nM

# Continued, in another order:
Ki (Apelin receptor [1]) [nM],EC50 (Apelin receptor [2]) [nM],half-life at 1000 µM [3] [h],EC50 (Apelin receptor [4]) [nM],Compound,Activity (Heart [5]),further results
509,,0.7,,CCCC[C@H](NC(=O)[C@@H]1CCCN1C(=O)CNC(=O)[C@H](CCCCN)NC(=O)[C@H](Cc1cnc[nH]1)NC(=O)[C@@H]1C/C=C\C[C@H](NC(=O)[C@@H]2CCC(=O)N2)C(=O)N2CCC[C@H]2C(=O)N[C@@H](CCCNC(=N)N)C(=O)N[C@@H](CC(C)C)C(=O)N1)C(=O)N1CCC[C@H]1C(=O)N[C@@H](Cc1ccccc1)C(=O)O,,
14,825,4.6,30,CCCC[C@@H]1NC(=O)[C@@H]2CCCN2C(=O)CNC(=O)[C@@H](NC(=O)[C@H](Cc2cnc[nH]2)NC(=O)[C@H](CO)NC(=O)[C@H](CC(C)C)NC(=O)[C@H](CCCNC(=N)N)NC(=O)[C@@H]2CCCN2C(=O)[C@H](CCCNC(=N)N)NC(=O)[C@@H]2CCC(=O)N2)C/C=C\C[C@@H](C(=O)N[C@@H](Cc2ccccc2)C(=O)O)NC1=O ([pGlu]RPRLSH[AllylGly]GP[Nle][AllylGly]F-OH; staple (Z) 8-12),,
9.1,512,7.7,19,CCCC[C@H](NC(=O)[C@@H]1CCCN1C(=O)CNC(=O)[C@@H]1C/C=C\CN(C(=O)[C@@H]2CCCN2C(=O)[C@H](CCCNC(=N)N)NC(=O)[C@@H]2CCC(=O)N2)[C@@H](CCCNC(=N)N)C(=O)N[C@@H](CC(C)C)C(=O)N[C@@H](CO)C(=O)N[C@@H](Cc2cnc[nH]2)C(=O)N1)C(=O)N1CCC[C@H]1C(=O)N[C@@H](Cc1ccccc1)C(=O)O ([pGlu]RP[X2]LSH[AllylGly]GP[Nle]PF-OH; staple (Z) 4-8),,
5.7,834,0.8,23,CCCC[C@H](NC(=O)[C@@H]1CCCN1C(=O)CNC(=O)[C@H](CCCCN)NC(=O)[C@H](Cc1cnc[nH]1)NC(=O)[C@H](CO)NC(=O)[C@@H]1C/C=C\C[C@H](N)C(=O)N[C@@H](CCCNC(=N)N)C(=O)N2CCC[C@H]2C(=O)N[C@@H](CCCNC(=N)N)C(=O)N1)C(=O)N1CCC[C@H]1C(=O)N[C@@H](Cc1ccccc1)C(=O)O,,
268,,4.1,,CCCC[C@H](NC(=O)[C@@H]1C/C=C\C[C@H](NC(=O)[C@H](CC(C)C)NC(=O)[C@H](CCCNC(=N)N)NC(=O)[C@@H]2CCCN2C(=O)[C@H](CCCNC(=N)N)NC(=O)[C@@H]2CCC(=O)N2)C(=O)N[C@@H](Cc2cnc[nH]2)C(=O)N[C@@H](CCCCN)C(=O)NCC(=O)N1)C(=O)N1CCC[C@H]1C(=O)N[C@@H](Cc1ccccc1)C(=O)O ([pGlu]RPRL[AllylGly]HKG[AllylGly][Nle]PF-OH; staple (Z) 6-10),,
,,3.9,,CCCC[C@H](NC(=O)[C@@H]1CCCN1C(=O)CNC(=O)[C@H](CCCCN)NC(=O)[C@@H]1C/C=C\C[C@H](NC(=O)[C@H](CCCNC(=N)N)NC(=O)[C@@H]2CCC(=O)N2)C(=O)N[C@@H](CCCNC(=N)N)C(=O)N[C@@H](CC(C)C)C(=O)N[C@@H](CO)C(=O)N1)C(=O)N1CCC[C@H]1C(=O)N[C@@H](Cc1ccccc1)C(=O)O,Active,Activity (Rattus norvegicus [8]): <=40 mmHg
